Measurements as given in ChEMBL document CHEMBL1255187, “Structure-based design and synthesis of potent, ethylenediamine-based, mammalian farnesyltransferase inhibitors as anticancer agents” (J Med Chem, 2010).
pIC50: −log10 of the molar value.

Assays:
[1] = target: Geranylgeranyl transferase type 1 (Mus musculus, UniProt Q61239+Q8BUY9); assay: Inhibition of Rap1A geranylgeranylation expressed in mouse NIH3T3 cells; format: functional, cell-based
How it was run: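 Oncogenic H-Ras-transformed NIH3T3 cells were treated with a range of inhibitor concentrations. […] Detection used peroxidase-conjugated secondary antibodies and enhanced chemiluminescence. IC50 is the mean of three independent assays ± SD unless stated otherwise.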

[2] = target: Geranylgeranyl transferase type I (Homo sapiens, UniProt P49354+P53609); assay: Inhibition of human geranylgeranyltransferase-1 assessed as incorporation of [3H]GGPP into H-Ras-CVLL; format: protein-complex assay
How it was run: (§1)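 In vitro radiometric assay measuring transfer of [3H]FPP (FTase) or [3H]GGPP (GGTase-I) onto recombinant H-Ras-CVLS or H-Ras-CVLL, respectively.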

[3] = target: Protein farnesyltransferase (Homo sapiens, UniProt P49354+P49356); assay: Inhibition of human farnesyltransferase assessed as incorporation of [3H]FPP into H-Ras-CVLS; format: protein-complex assay; how it was run: as §1
[4] = target: Protein farnesyltransferase (Mus musculus, UniProt Q61239+Q8K2I1); assay: Inhibition of H-Ras farnesylation expressed in mouse NIH3T3 cells; format: functional, cell-based
How it was run: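 Oncogenic H-Ras-transformed NIH3T3 cells were treated with a range of inhibitor concentrations. Detection used peroxidase-conjugated secondary antibodies and enhanced chemiluminescence. IC50 is the mean of three independent assays ± SD unless stated otherwise.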

Homo sapiens = species on record: Homo sapiens; assay: Selectivity ratio of IC50 for human geranylgeranyltransferase-1 to IC50 for human farnesyltransferase

Row | pIC50 [1] | pIC50 [2] | pIC50 [3] | pIC50 [4] | Selectivity ratio (Homo sapiens) | SMILES
1 | < 5.00 | 6.22 | 6.94 | < 5.00 | 5.3 | C=C(C)CN(CCN(Cc1cncn1C)c1ccc(C#N)cc1)S(=O)(=O)c1cn(C)cn1
2 | < 5.00 | 4.87 | 6.06 | 6.10 | 15 | Cn1cnc(S(=O)(=O)N(CCN(Cc2cncn2C)c2ccc(C#N)cc2)Cc2ccco2)c1
3 | < 5.00 | < 5.00 | 6.23 | < 5.00 | > 17 | Cn1cnc(S(=O)(=O)N(CCN(Cc2cncn2C)c2ccc(C#N)cc2)CC2CC2)c1
4 | 4.72 | 6.16 | 6.46 | 6.54 | 2 | Cn1cncc1CN(CCN(CC1CCCCC1)S(=O)(=O)c1ccccn1)c1ccc(C#N)cn1
5 | < 5.00 | 5.87 | 6.29 | < 5.00 | 2.7 | Cc1noc(C)c1CN(CCN(Cc1cncn1C)c1ccc(C#N)cc1)S(=O)(=O)c1cn(C)cn1
6 | < 5.00 | 6.29 | 7.52 | 5.37 | 17 | Cn1cnc(S(=O)(=O)N(CCN(Cc2cncn2C)c2ccc(C#N)cc2)CCn2cccc2)c1
7 | < 5.00 | 5.19 | 6.43 | < 5.00 | 18 | Cn1cnc(S(=O)(=O)N(CCN(Cc2cncn2C)c2ccc(C#N)cc2)Cc2ccc(C#N)cc2)c1
8 | < 5.00 | 6.26 | 6.64 | 5.52 | 2.4 | Cn1cnc(S(=O)(=O)N(CCN(Cc2cncn2C)c2ccc(C#N)cc2)Cc2cccc(-c3ccccc3)c2)c1
9 | < 5.00 | < 5.00 | 5.85 | < 5.00 | > 7.1 | Cn1cnc(S(=O)(=O)N(CCN(Cc2cncn2C)c2ccc(C#N)cc2)CC(=O)NC(C)(C)C)c1
10 | < 5.00 | 6.51 | 7.39 | 6.52 | 7.6 | Cn1cncc1CN(CCN(Cc1ccccc1)S(=O)(=O)c1ccccc1)c1ccc(C#N)cc1
11 | < 5.00 | 5.21 | 6.49 | 6.19 | 19 | Cn1cnc(S(=O)(=O)N(CCN(Cc2cncn2C)c2ccc(C#N)cc2)Cc2ccoc2)c1
12 | < 5.00 | 5.00 | 7.52 | 6.22 | 333 | Cn1cncc1CN(CCN(Cc1ccccc1)S(=O)(=O)c1cccc2cccnc12)c1ccc(C#N)cc1
13 | 5.21 | 6.21 | 6.40 | 6.57 | 1.5 | Cn1cncc1CN(CCN(CC1CCCCC1)S(=O)(=O)c1ccccn1)c1ccc(C#N)cc1
14 | < 5.00 | 5.26 | 6.74 | 5.24 | 31 | C=C(Br)CN(CCN(Cc1cncn1C)c1ccc(C#N)cc1)S(=O)(=O)c1cn(C)cn1
15 | < 5.00 | < 5.00 | 7.27 | < 5.00 | > 14 | C=CCN(CCN(Cc1cncn1C)c1ccc(C#N)cc1)S(=O)(=O)c1cn(C)cn1
16 | < 5.00 | 6.11 | 7.29 | 6.00 | 15 | Cc1ccccc1CN(CCN(Cc1cncn1C)c1ccc(C#N)cc1)S(=O)(=O)c1cn(C)cn1
17 | < 5.00 | 5.00 | 7.30 | 6.30 | 200 | Cn1cncc1CN(CCN(Cc1ccccc1)S(=O)(=O)c1cccs1)c1ccc(C#N)cc1

Row | SMILES | pIC50 [1] | pIC50 [2] | pIC50 [3] | pIC50 [4] | Selectivity ratio (Homo sapiens)
18 | Cn1cnc(S(=O)(=O)N(CCN(Cc2cncn2C)c2ccc(C#N)cc2)CC2CCCCC2)c1 | < 5.00 | 6.28 | 7.22 | 7.00 | 8.8
